13 compounds from ChEMBL document CHEMBL3232898, “Heterocyclic aminoparthenolide derivatives modulate G(2)-M cell cycle progression during Xenopus oocyte maturation” (Bioorg Med Chem Lett, 2014) can be followed below.

Test [1] deals with Oocyte. Description: Modulation of G2-M cell cycle progression in Xenopus oocytes assessed as effect on phenotype upon progression to GVBD during oocyte maturation in presence of progesterone. The test is classed as functional, cell-based. A digest of the protocol:
(§1)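 Isolated Xenopus oocytes (20 per well) were incubated overnight with compound added from DMSO stock (100 µM starting concentration, 1% DMSO final). Next morning GVBD was scored by the appearance of a white spot on the animal pole. Oocytes without spots then received 2 µg/ml progesterone. Time to GVBD was expressed relative to the GVBD50 of DMSO controls, where 1.0 means no change, 2.0 means no maturation and 0.0 means spontaneous GVBD.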

Test [2] deals with Oocyte. The experiment in a line: Modulation of G2-M cell cycle progression in Xenopus oocytes assessed as delay time to germinal vesicle breakdown at 100 uM measured after overnight incubation in presence of progesterone. The test is classed as functional, cell-based. A digest of the protocol:
as §1

Test [3] relates to Oocyte. Description: Modulation of G2-M cell cycle progression in Xenopus oocytes assessed as induction of spontaneous maturation by measuring germinal vesicle breakdown at 100 uM after overnight incubation in absence of progesterone. The test is classed as functional, cell-based. A digest of the protocol:
as §1

Test [4] relates to Oocyte. Description: Modulation of G2-M cell cycle progression in Xenopus oocytes assessed as induction of oocyte progression to germinal vesicle breakdown by measuring appearance of white spot on animal pole after overnight incubation in absence of progesterone. It counts as functional, cell-based. A digest of the protocol:
as §1

Test [5] has as its system Xenopus. Description: Activation of progesterone-independent MAPK in Xenopus oocytes assessed as enzyme phosphorylation at 100 uM measured prior to GVBD completion. It counts as cell-based. A digest of the protocol:
(§2)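 Oocytes treated with compound or DMSO were lysed in NP40 buffer with sodium vanadate and protease inhibitors, clarified, run on 10% gels and blotted to nitrocellulose. Blots were blocked in 1% BSA/TBST and probed at 1:1000 with phospho-Cdc2 Tyr15 (inhibitory) and phospho-MAP kinase Thr202/Tyr204 (activating) antibodies, then HRP secondary with ECL detection.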

Test [6] relates to Xenopus. Description: Activation of CDK1/Cyclin B (MPF) in Xenopus oocytes assessed as retention of inhibitory phosphorylation of CDK1 at 100 uM measured prior to GVBD completion. It counts as cell-based. The method, boiled down:
as §2

The test system of test [7] is Xenopus. The experiment in a line: Activation of progesterone-independent MAPK in Xenopus oocytes assessed as enzyme phosphorylation at 100 uM measured after GVBD completion. It counts as cell-based. A digest of the protocol: as §2
Test [8] deals with Xenopus. The experiment in a line: Activation of progesterone-independent MAPK in Xenopus oocytes assessed as de-phosphorylation of MPF at 100 uM measured after GVBD completion. The test is classed as cell-based. The method, boiled down:
as §2

The subject of test [9] is Oocyte. Description: Modulation of G2-M cell cycle progression in Xenopus oocytes assessed as inhibition of progesterone-stimulated maturation by measuring germinal vesicle breakdown at 100 uM measured after overnight incubation. It counts as functional, cell-based. A digest of the protocol: as §1
The test system of test [10] is Oocyte. Description: Modulation of G2-M cell cycle progression in Xenopus oocytes assessed as acceleration of progesterone-stimulated oocyte progression to germinal vesicle breakdown at 5 to 50 uM measured after overnight incubation relative to DMSO-treated control. It counts as functional. A digest of the protocol:
as §1

In test [11] the test system is Oocyte. Description: Modulation of G2-M cell cycle progression in Xenopus oocytes assessed as acceleration of progesterone-stimulated maturation by measuring germinal vesicle breakdown after overnight incubation. The test is classed as functional, cell-based. The settings on record: Xenopus laevis. The method, boiled down:
as §1

The source made the active and inactive calls. No cut-off for these calls is given here.

As for `C/C1=C\CC[C@@]2(C)O[C@@H]2[C@H]2OC(=O)[C@@H](Cn3cnc(CO)c3)[C@@H]2CC1`, the outcome in the test with Oocyte [1] was inactive.

Regarding `C/C1=C\CC[C@@]2(C)O[C@@H]2[C@H]2OC(=O)[C@@H](CNCC3CCNCC3)[C@@H]2CC1`, the result in the test with Oocyte [1] was inactive.

As for `C/C1=C\CC[C@@]2(C)O[C@@H]2[C@H]2OC(=O)[C@@H](CN(C)C)[C@@H]2CC1`, the result in the test on Oocyte [1] was inactive.

On to `C=C1C(=O)O[C@@H]2C3O[C@]3(C)CC/C=C(\C)CC[C@@H]12` (stereo not given in full), for which, in the test with Oocyte [1], the outcome was inactive.

`C/C1=C\CC[C@@]2(C)O[C@@H]2[C@H]2OC(=O)[C@@H](CNCCN3CCOCC3)[C@@H]2CC1`: the result in the test with Oocyte [2] was Active.

On to `C/C1=C\CC[C@@]2(C)O[C@@H]2[C@H]2OC(=O)[C@@H](Cn3ccnc3)[C@@H]2CC1`, for which the outcome with Oocyte [1] was inactive.

In the case of `CSc1nc(NC[C@@H]2C(=O)O[C@H]3[C@H]2CC/C(C)=C/CC[C@@]2(C)O[C@H]32)n[nH]1`, in the test on Oocyte [1], the outcome was inactive.

Consider `C/C1=C\CC[C@@]2(C)O[C@@H]2[C@H]2OC(=O)[C@@H](CNc3nc4ccccc4[nH]3)[C@@H]2CC1`, for which the outcome with Oocyte [3], in the test on Xenopus [5], in the test on Xenopus [7] and in the test with Xenopus [8] was Active. For the same compound, the Activity entry in the test with Oocyte [4] was “Dose-dependent effect”. For the same compound, the outcome with Xenopus [6] was inactive.

As for `C/C1=C\CC[C@@]2(C)O[C@@H]2[C@H]2OC(=O)[C@@H](CNCCCn3ccnc3)[C@@H]2CC1`, the inhibition result in the test on Oocyte [9] is “Active”. Further, the “fold change (FC)” value in the test with Oocyte [10] turned out to be 2. Also, the concentration giving a half-maximal response (EC50) with Oocyte [11] was less than 5 µM.

Turning to `C/C1=C\CC[C@@]2(C)O[C@@H]2[C@H]2OC(=O)[C@@H](CNCc3nc4ccccc4[nH]3)[C@@H]2CC1`, in the test on Oocyte [1], the outcome was inactive.

Turning to `C/C1=C\CC[C@@]2(C)O[C@@H]2[C@H]2OC(=O)[C@@H](Cn3cnc([N+](=O)[O-])c3)[C@@H]2CC1`, in the test on Oocyte [1], the result was inactive.

As to `C/C1=C\CC[C@@]2(C)O[C@@H]2[C@H]2OC(=O)[C@@H](Cn3cnc(C(F)(F)F)c3)[C@@H]2CC1`, the outcome in the test on Oocyte [1] was inactive.

As for `C/C1=C\CC[C@@]2(C)O[C@@H]2[C@H]2OC(=O)[C@@H](Cn3ccnc3C)[C@@H]2CC1`, in the test with Oocyte [1], the outcome was inactive.
